Consider 16 molecules from ChEMBL document CHEMBL4732161, “Discovery of a novel family of FKBP12 "reshapers" and their use as calcium modulators in skeletal muscle under nitro-oxidative stress” (Eur J Med Chem, 2021).

Calls of active or inactive are those of the source. The rule behind the calls is not given here. Bounds are passed on as bounds.

For assay [1], the target named is T1, RyR1/FKBP12 (Homo sapiens) (UniProt P21817+P62942). The experiment in a line: Stabilization of FKBP12/RyR1 protein-protein interaction in human 8220 myoblast-derived myotubes assessed as reversal of SIN1-induced intracellular calcium leakage at 150 nM preincubated for 12 hrs followed by SIN1 stimulation and measured after 6 hrs by fura-2 AM dye based fluorescence assay relative to control. The settings on record: Myotube, time 18.0 hrs. The method in brief: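 Immortalized human 8220 myoblasts differentiated 9 days into myotubes, pretreated with compounds at 150 nM for 12 h, then stressed with 5 mM SIN1 for 6 h. Loaded with Fura-2AM ([…]) plus 0.02% pluronic acid, 30 min, 37 °C; calcium from 340/380 nm excitation ratio. Six replicates, ≥4 images each; recovery score = (treated − untreated)/(control − untreated) × 100.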
In general terms: Calcium assays in cells follow changes in intracellular calcium, usually with a dye or a luminescent sensor.

Assay [2] has as its target T1, RyR1/FKBP12 (Homo sapiens). In words: Effect on FKBP12/RyR1 protein-protein interaction in human myotubes by in situ proximity ligation assay. To be noted: Myotube. Summed up:
(§1)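 Human myotubes 7–9 days into differentiation, treated at 150 nM, then 5 mM SIN1 for 30 min; PFA-fixed, anti-RyR1 mouse mAb overnight, Duolink orange PLA, MyHC-FITC and DAPI counterstain. Co-localization spots quantified as % of untreated control; 11–15 fields from 3–4 cultures, ≥8 myotubes per field; one-way ANOVA with Dunnett's test.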

Assay [3] deals with T2, Peptidyl-prolyl cis-trans isomerase FKBP1A (Homo sapiens, UniProt P62942). In words: Binding affinity to FKBP12 (unknown origin) expressed in HEK293 cells co-expressing FRB assessed as induction of FKBP12-FRB dimerization at […] measured for 15 mins by nano-glo live cell reagent based luminescence assay. Summed up: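 HEK293 cells on poly-D-lysine, transfected with FRB-LgBiT and FKBP-SmBiT vectors (12.5 ng/mL each); assayed 20–24 h later in CO2-independent medium with Nano-Glo Live Cell Reagent at 37 °C. Compound added alone at […]; dimerization luminescence (RLU) followed over time, each addition recorded 15 min.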
T2 sequence (P62942 whole entry): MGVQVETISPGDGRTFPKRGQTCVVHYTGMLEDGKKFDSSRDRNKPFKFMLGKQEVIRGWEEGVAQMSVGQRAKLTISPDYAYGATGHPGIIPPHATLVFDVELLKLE

The target of assay [4] is T2, Peptidyl-prolyl cis-trans isomerase FKBP1A. In words: Binding affinity to FKBP12 (unknown origin) expressed in HEK293 cells co-expressing FRB assessed as inhibition of rapamycin-induced FKBP12-FRB dimerization measured after 25 mins by nano-glo live cell reagent based luminescence assay.
The target in assay [5] is T1, RyR1/FKBP12 (Homo sapiens). The experiment in a line: Stabilization of FKBP12/RyR1 protein-protein interaction in human myotubes assessed as reversal of SIN1-induced reduction in FKBP12/RyR1 co-localization at 150 nM by in situ proximity ligation assay relative to control. Further details: scale not given: the % may be the effect or the level left. To be noted: Myotube. Summed up: as §1

Assay [6] deals with T1, RyR1/FKBP12 (Homo sapiens). The experiment in a line: Stabilization of FKBP12/RyR1 protein-protein interaction in human myotubes assessed as reversal of SIN1-induced reduction in FKBP12/RyR1 co-localization by measuring increase in FKBP12/RyR1 co-localization at 150 nM by in situ proximity ligation assay relative to control. The class given is tissue-based. Further details: scale not given: the % may be the effect or the level left. To be noted: Myotube. The method in brief:
as §1

Turning to `COc1cccc(SCc2cn([C@@H](Cc3ccccc3)C(=O)O)nn2)c1`, the outcome in assay [1] was Active.
Still for that read-out and setting: with `COc1cccc(SCc2cn([C@H](CC(C)C)C(=O)O)nn2)c1` the entry was “Active”.
Still for that read-out and setting: with `O=C(O)Cn1cc(CSc2c(F)c(F)cc(F)c2F)nn1` the figure was under 90%.
Take `COc1cccc(SCc2cn([C@H](Cc3ccccc3)C(=O)O)nn2)c1`: the result in assay [1] was Active.
As usually defined, the IC50 is the concentration that inhibits the measured activity by half. In the case of `COc1cccc(SCc2cn(CC(=O)O)nn2)c1`, the Activity in assay [1] is under 90%; in assay [5], 46%. In addition, the result in assay [2] and in assay [3] was inactive. For the same molecule, the IC50 in assay [4] was determined as 3.32 µM.
With `CC(C)(C)OC(=O)NCCCC[C@@H](C(=O)O)n1cc(CSc2cccc(Cl)c2)nn1`, in assay [1], the outcome was inactive.
On to `COc1ccc(SCc2cn(CC(=O)O)nn2)cc1`, for which, in assay [1], the Activity was under 90%.
Still for that read-out and setting: as for `O=C(O)[C@@H](Cc1ccc(O)cc1)n1cc(CSc2cccc(C(F)(F)F)c2)nn1`, the entry is “Active”.
Same read-out and setting: with `CCC[C@H](C(=O)O)n1cc(CSc2cccc(OC)c2)nn1` the entry was “Active”.
On to `COc1ccc2c(c1)CN(C)CCS2`, for which the result in assay [1] was Active. The result in assay [2] was inactive. Also, the figures for the Activity in assay [6] and in assay [5] were 84% and 56%, respectively.
Regarding `COc1cccc(SCc2cn(C(C)(C)C(=O)O)nn2)c1`, the Activity in assay [1] was under 90%.
On the same count and under the same terms, with `O=C(O)Cn1cc(CSc2ccccc2)nn1` the figure was under 90%; with `O=C(O)Cn1cc(CSc2cccc(Cl)c2)nn1`, “inactive”; with `O=C(O)[C@@H](Cc1ccccc1)n1cc(CSc2cccc(C(F)(F)F)c2)nn1`, “inactive”.
Same read-out and setting: with `O=C(O)[C@H](Cc1ccc(O)cc1)n1cc(CSc2cccc(C(F)(F)F)c2)nn1` the entry was “inactive”; with `Cc1ccc(SCCc2cn(CC(=O)O)nn2)cc1`, under 90%.
